According to ChEMBL document CHEMBL2417469, “Synthesis of novel analogs of 2-pyrazoline obtained from [(7-chloroquinolin-4-yl)amino]chalcones and hydrazine as potential antitumor and antimalarial agents” (Eur J Med Chem, 2013):

Key:
Format in all cases: functional
SK-OV-3 = test: Cytotoxicity against human SKOV3 cells after 48 hrs by SRB assay; details: SK-OV-3, 48 h
Procedure, shortened: (§1)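 NCI 60-cell-line screen. Cells preincubated 24 h at 37 °C, 5% CO2; time-zero plates TCA-fixed. Compounds dissolved in DMSO and tested at five concentrations (100, 10, 1.0, 0.1, 0.01 µM) for 48 h continuous exposure. Adherent cells fixed with cold TCA (10% final), then SRB stained; absorbance at 515 nm. GI50, TGI and LC50 calculated from growth relative to time-zero and untreated controls.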

HCT-116 = test: Cytotoxicity against human HCT116 cells after 48 hrs by SRB assay; details: HCT-116, 48 h; procedure, shortened: as §1
CCRF-CEM = test: Cytotoxicity against human CCRF-CEM cells after 48 hrs by SRB assay; procedure, shortened: as §1
SK-MEL-2 = test: Cytotoxicity against human SK-MEL-2 cells after 48 hrs by SRB assay; details: SK-MEL-2, 48 h; procedure, shortened: as §1
HCT-15 = test: Cytotoxicity against human HCT15 cells after 48 hrs by SRB assay; details: HCT-15, 48 h; procedure, shortened: as §1
CAKI-1 = test: Cytotoxicity against human Caki1 cells after 48 hrs by SRB assay; details: CAKI-1, 48 h; procedure, shortened: as §1
T47D = test: Cytotoxicity against human T47D cells after 48 hrs by SRB assay
Procedure, shortened: (§2)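 NCI 60-cell screen. Cells grew 24 h (37 °C, 5% CO2) before compound was added. Compounds were in DMSO and diluted in medium with gentamicin, then tested at five levels (100, 10, 1.0, 0.1, 0.01 µM) with 48 h continuous exposure. Adherent cells were fixed with TCA (10% final) and stained with 0.4% SRB, absorbance read at 515 nm. A time-zero plate was included. LC50 is the concentration giving 50% loss of protein relative to time zero.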

BT-549 = test: Cytotoxicity against human BT549 cells after 48 hrs by SRB assay; details: BT-549, 48 h; procedure, shortened: as §1
UACC-62 = test: Cytotoxicity against human UACC62 cells after 48 hrs by SRB assay; details: UACC-62, 48 h; for CC50: read-out: LC50 (the source's name); procedure, shortened: as §2
SK-MEL-5 = test: Cytotoxicity against human SK-MEL-5 cells after 48 hrs by SRB assay; details: SK-MEL-5, 48 h; procedure, shortened: as §1
Hs-578T = test: Cytotoxicity against human Hs578T cells after 48 hrs by SRB assay; procedure, shortened: as §1
786-0 = test: Cytotoxicity against human 786-0 cells after 48 hrs by SRB assay; details: 786-0, 48 h; procedure, shortened: as §1
NCI-H460 = test: Cytotoxicity against human NCI-H460 cells after 48 hrs by SRB assay; details: NCI-H460, 48 h; procedure, shortened: as §1
ACHN = test: Cytotoxicity against human ACHN cells after 48 hrs by SRB assay; details: for CC50: read-out: LC50 (the source's name); procedure, shortened: as §1
SN12C = test: Cytotoxicity against human SN12C cells after 48 hrs by SRB assay; procedure, shortened: as §1
MDA-MB-468 = test: Cytotoxicity against human MDA-MB-468 cells after 48 hrs by SRB assay; details: MDA-MB-468, 48 h; procedure, shortened: as §1
M14 = test: Cytotoxicity against human M14 cells after 48 hrs by SRB assay; details: M14, 48 h; for CC50: read-out: LC50 (the source's name); procedure, shortened: as §1
COLO 205 = test: Cytotoxicity against human COLO205 cells after 48 hrs by SRB assay; details: COLO 205, 48 h; procedure, shortened: as §1
A549 = test: Cytotoxicity against human A549/ATCC cells after 48 hrs by SRB assay; details: A549, 48 h; for CC50: read-out: LC50 (the source's name); procedure, shortened: as §1
HOP-92 = test: Cytotoxicity against human HOP92 cells after 48 hrs by SRB assay; details: HOP-92, 48 h; procedure, shortened: as §1
NCI-H23 = test: Cytotoxicity against human NCI-H23 cells after 48 hrs by SRB assay; details: NCI-H23, 48 h; for CC50: read-out: LC50 (the source's name); procedure, shortened: as §1
MDA-MB-435 = test: Cytotoxicity against human MDA-MB-435 cells after 48 hrs by SRB assay; details: MDA-MB-435, 48 h; procedure, shortened: as §1
SK-MEL-28 = test: Cytotoxicity against human SK-MEL-28 cells after 48 hrs by SRB assay; details: SK-MEL-28, 48 h; for CC50: read-out: LC50 (the source's name); procedure, shortened: as §1
HT-29 = test: Cytotoxicity against human HT-29 cells after 48 hrs by SRB assay; details: HT-29, 48 h; procedure, shortened: as §1
MCF7 = test: Cytotoxicity against human MCF7 cells after 48 hrs by SRB assay; details: MCF7, 48 h; for CC50: read-out: LC50 (the source's name); procedure, shortened: as §1
OVCAR-8 = test: Cytotoxicity against human OVCAR8 cells after 48 hrs by SRB assay; details: OVCAR-8, 48 h; procedure, shortened: as §1
RPMI-8226 = test: Cytotoxicity against human RPMI8226 cells after 48 hrs by SRB assay; details: RPMI-8226, 48 h; procedure, shortened: as §1
NCI/ADR-RES = test: Cytotoxicity against human NCI/ADR-RES cells after 48 hrs by SRB assay; details: for CC50: read-out: LC50 (the source's name); procedure, shortened: as §1
Malme-3M = test: Cytotoxicity against human MALME-3M cells after 48 hrs by SRB assay; procedure, shortened: as §1
HL-60(TB) = test: Cytotoxicity against human HL-60(TB) cells after 48 hrs by SRB assay; details: HL-60, 48 h; for CC50: read-out: LC50 (the source's name); procedure, shortened: as §1
NCI-H522 = test: Cytotoxicity against human NCI-H522 cells after 48 hrs by SRB assay; details: NCI-H522, 48 h; for CC50: read-out: LC50 (the source's name); procedure, shortened: as §1
LOX IMVI = test: Cytotoxicity against human LOXIMVI cells after 48 hrs by SRB assay; procedure, shortened: as §1
KM12 = test: Cytotoxicity against human KM12 cells after 48 hrs by SRB assay; details: KM12, 48 h; procedure, shortened: as §1
HOP-62 = test: Cytotoxicity against human HOP62 cells after 48 hrs by SRB assay; details: HOP-62, 48 h; procedure, shortened: as §1
SR = test: Cytotoxicity against human SR cells after 48 hrs by SRB assay; procedure, shortened: as §2
OVCAR-3 = test: Cytotoxicity against human OVCAR3 cells after 48 hrs by SRB assay; details: OVCAR-3, 48 h; procedure, shortened: as §1
PC-3 = test: Cytotoxicity against human PC3 cells after 48 hrs by SRB assay; details: PC-3, 48 h; procedure, shortened: as §1

## O=CN1N=C(c2cccc(Nc3ccnc4cc(Cl)ccc34)c2)CC1c1ccccc1 (stereo unspecified)
SK-OV-3
  GI50: 330 nM
  LC50 (concentration killing 50% of cells): > 100000 nM
HCT-116
  GI50: 390 nM
  LC50: 4750 nM
CCRF-CEM
  GI50: 370 nM
  LC50 (concentration killing 50% of cells relative to time zero): > 100000 nM
SK-MEL-2
  GI50: 260 nM
  LC50: > 100000 nM
HCT-15
  GI50: 520 nM
  LC50 (concentration killing 50% of cells relative to time zero): > 100000 nM
CAKI-1
  GI50: 330 nM
  LC50: 35300 nM
T47D
  GI50: 340 nM
  LC50 (concentration giving 50% cell kill relative to time zero): > 100000 nM
BT-549
  GI50: 210 nM
  LC50 (50% net cell kill vs time zero): 30900 nM
UACC-62
  GI50: 530 nM
  CC50: > 100000 nM
SK-MEL-5
  GI50: 290 nM
  LC50 (concentration killing 50% of cells present at time zero): 64200 nM
Hs-578T
  GI50: 290 nM
  LC50 (50% net cell kill): > 100000 nM
786-0
  GI50: 590 nM
  LC50: > 100000 nM
NCI-H460
  GI50: 410 nM
  LC50: > 100000 nM
ACHN
  GI50: 860 nM
  CC50: > 100000 nM
SN12C
  GI50: 630 nM
  LC50 (50% net cell kill relative to time zero): > 100000 nM
MDA-MB-468
  GI50: 220 nM
  LC50: > 100000 nM
M14
  GI50: 330 nM
  CC50: > 100000 nM
COLO 205
  GI50: 360 nM
  LC50: 7920 nM
A549
  GI50: 540 nM
  CC50: > 100000 nM
HOP-92
  GI50: 210 nM
  LC50 (concentration killing 50% of cells): > 100000 nM
NCI-H23
  GI50: 610 nM
  CC50: > 100000 nM
MDA-MB-435
  GI50: 130 nM
  LC50: > 100000 nM
SK-MEL-28
  GI50: 760 nM
  CC50: > 100000 nM
HT-29
  GI50: 320 nM
  LC50: 4320 nM
MCF7
  GI50: 340 nM
  CC50: > 100000 nM
OVCAR-8
  GI50: 510 nM
  LC50 (50% net cell kill): 56000 nM
RPMI-8226
  GI50: 490 nM
  LC50 (concentration killing 50% of cells): > 100000 nM
NCI/ADR-RES
  GI50: 290 nM
  CC50: > 100000 nM
Malme-3M
  GI50: 370 nM
  LC50: > 100000 nM
HL-60(TB)
  GI50: 200 nM
  CC50: 4560 nM
NCI-H522
  GI50: 210 nM
  CC50: > 100000 nM
LOX IMVI
  GI50: 450 nM
  LC50: 4230 nM
KM12
  GI50: 290 nM
  LC50 (concentration killing 50% of cells): > 100000 nM
HOP-62
  GI50: 510 nM
  LC50 (50% lethal concentration): > 100000 nM
SR
  GI50: 200 nM
  LC50: > 100000 nM
OVCAR-3
  GI50: 280 nM
  LC50: 7380 nM

## O=CN1N=C(c2ccc(Nc3ccnc4cc(Cl)ccc34)cc2)CC1c1ccc(Cl)cc1 (stereo unspecified)
SK-OV-3
  GI50: 570 nM
  LC50 (concentration killing 50% of cells): > 100000 nM
HCT-116
  GI50: 500 nM
  LC50: > 100000 nM
SK-MEL-2
  GI50: 7860 nM
  LC50: > 100000 nM
HCT-15
  GI50: 580 nM
  LC50 (concentration killing 50% of cells relative to time zero): > 100000 nM
CAKI-1
  GI50: 410 nM
  LC50: > 100000 nM
T47D
  GI50: 1560 nM
  LC50 (concentration giving 50% cell kill relative to time zero): > 100000 nM
BT-549
  GI50: 4770 nM
  LC50 (50% net cell kill vs time zero): > 100000 nM
UACC-62
  GI50: 570 nM
  CC50: > 100000 nM
SK-MEL-5
  GI50: 810 nM
  LC50 (concentration killing 50% of cells present at time zero): > 100000 nM
Hs-578T
  GI50: 3930 nM
  LC50 (50% net cell kill): > 100000 nM
786-0
  GI50: 910 nM
  LC50: > 100000 nM
NCI-H460
  GI50: 590 nM
  LC50: > 100000 nM
ACHN
  GI50: 1000 nM
  CC50: > 100000 nM
SN12C
  GI50: 980 nM
  LC50 (50% net cell kill relative to time zero): > 100000 nM
MDA-MB-468
  GI50: 320 nM
  LC50: > 100000 nM
M14
  GI50: 620 nM
  CC50: > 100000 nM
COLO 205
  GI50: 2400 nM
  LC50: > 100000 nM
PC-3
  GI50: 480 nM
  LC50: > 100000 nM
A549
  GI50: 990 nM
  CC50: > 100000 nM
HOP-92
  GI50: > 100000 nM
  LC50 (concentration killing 50% of cells): > 100000 nM
NCI-H23
  GI50: 2770 nM
  CC50: > 100000 nM
MDA-MB-435
  GI50: 200 nM
  LC50: > 100000 nM
SK-MEL-28
  GI50: 760 nM
  CC50: > 100000 nM
HT-29
  GI50: 410 nM
  LC50: > 100000 nM
MCF7
  GI50: 480 nM
  CC50: > 100000 nM
OVCAR-8
  GI50: 3220 nM
  LC50 (50% net cell kill): > 100000 nM
NCI/ADR-RES
  GI50: 360 nM
  CC50: > 100000 nM
Malme-3M
  LC50: > 100000 nM
HL-60(TB)
  GI50: 380 nM
  CC50: > 100000 nM
NCI-H522
  GI50: 390 nM
  CC50: > 100000 nM
LOX IMVI
  GI50: 600 nM
  LC50: > 100000 nM
KM12
  GI50: 540 nM
  LC50 (concentration killing 50% of cells): > 100000 nM
HOP-62
  GI50: 860 nM
  LC50 (50% lethal concentration): > 100000 nM
SR
  GI50: 320 nM
  LC50: > 100000 nM
OVCAR-3
  GI50: 350 nM
  LC50: > 100000 nM
